ChEMBL document CHEMBL4219186, “Structure-activity relationships in a new class of non-substrate-like covalent inhibitors of the bacterial glycosyltransferase LgtC” (Bioorg Med Chem, 2018)
Calls of active or inactive are those of the source. The rule behind the calls is not given here.

Legend:
LgtC [1] = molecular target: T1, LgtC (Neisseria meningitidis, UniProt Q93EK7); test: (§1) Inhibition of recombinant Neisseria meningitidis glycosyltransferase LgtC using UDP-Gal/lactose as substrate preincubated for 30 mins with UDP-Gal followed by lactose addition measured after 20 mins in presence of MnCl2 and calf intestinal phosphatase by malachite green dye based enzyme-coupled colorimetric assay relative to control
T1 sequence (Q93EK7 whole entry): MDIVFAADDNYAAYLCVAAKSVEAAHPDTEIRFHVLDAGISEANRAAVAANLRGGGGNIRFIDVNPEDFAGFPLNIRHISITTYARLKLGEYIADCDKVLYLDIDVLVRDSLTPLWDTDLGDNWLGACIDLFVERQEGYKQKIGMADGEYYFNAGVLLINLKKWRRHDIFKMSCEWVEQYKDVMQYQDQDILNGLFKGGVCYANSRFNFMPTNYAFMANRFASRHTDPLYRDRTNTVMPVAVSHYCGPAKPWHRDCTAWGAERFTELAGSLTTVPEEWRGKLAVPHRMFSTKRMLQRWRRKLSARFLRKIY
How it was run: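 IC50 set-up using DTT-activated recombinant N. meningitidis LgtC at 20-50% donor turnover. Enzyme was pre-incubated 30 min at 30 °C with inhibitor (0.1-100 or 0.1-50 µM, 10% DMSO), UDP-Gal 28 µM, MnCl2 5 mM, CIP 10 U/mL, CEL 1 mg/mL and Triton 0.01% in 13 mM HEPES pH 7.0. Lactose 2 mM was added for 20 min at 30 °C, then read by Malachite Green phosphate detection at 620 nm.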

[2] = molecular target: T2, LgtC (Neisseria meningitidis) (UniProt Q93EK7); test: Inhibition of recombinant Neisseria meningitidis glycosyltransferase LgtC assessed as ratio of Kinact/Ki using UDP-Gal/lactose as substrate preincubated for 20 mins with UDP-Gal followed by lactose addition measured after 20 mins in presence of MnCl2
T2 sequence (whole entry): T1 sequence (Q93EK7 whole entry)
How it was run: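 Kinetic parameters from LgtC activity at ranges of inhibitor (0-50 up to 0-250 µM) after 0, 5, 10 and 20 min pre-incubation. Activity, as % of DMSO control, was plotted against pre-incubation time and fitted exponentially to give Kobs. Kobs was then fitted against [I] with the hyperbolic equation to obtain kinact and Ki. Triplicate.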

[3] = molecular target: T2, LgtC (Neisseria meningitidis); test: (§2) Inhibition of recombinant Neisseria meningitidis glycosyltransferase LgtC using UDP-Gal/lactose as substrate preincubated for 20 mins with UDP-Gal followed by lactose addition measured after 20 mins in presence of MnCl2
How it was run: (§3)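 Dose-response with DTT-activated recombinant N. meningitidis LgtC at 20-50% donor turnover. Pre-incubation was 20 min at 30 °C with inhibitor (0.1-50 up to 0.1-250 µM, 10% DMSO), UDP-Gal 28 µM, MnCl2 5 mM, CIP 10 U/mL, CEL 1 mg/mL and Triton 0.01% in 13 mM HEPES pH 7.0. Lactose 2 mM was then added for 20 min at 30 °C. Malachite Green A620 read-out; triplicate, mean ± SD.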

LgtC [4] = molecular target: T1, LgtC; test: as §2; how it was run: as §3
LgtC [5] = molecular target: T1, LgtC; test: Inhibition of recombinant Neisseria meningitidis glycosyltransferase LgtC using UDP-Gal/lactose as substrate preincubated for 20 mins with UDP-Gal followed by lactose addition measured after 20 mins in presence of MnCl2 by malachite green dye based colorimetric assay; how it was run: as §3
[6] = molecular target: T2, LgtC (Neisseria meningitidis); test: as §1, with “substrate at 25 uM” for “substrate”
How it was run: (§4)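 Recombinant N. meningitidis LgtC, activated with 10 mM DTT (1:1, 30 min, 30 °C) and set to 20-50% UDP-Gal turnover. It was pre-incubated 30 min at 30 °C with 25 or 50 µM inhibitor in 13 mM HEPES pH 7.0 containing UDP-Gal 28 µM, MnCl2 5 mM, CIP 10 U/mL, CEL 1 mg/mL, Triton 0.01% and 10% DMSO. Lactose 2 mM was then added for 20 min at 30 °C. Malachite Green read at A620; activity taken against a DMSO control.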

[7] = molecular target: T2, LgtC (Neisseria meningitidis); test: as §1, with “substrate at 50 uM” for “substrate”; how it was run: as §4
Haemophilus influenzae [8] = test: Growth inhibition of Haemophilus influenzae R2866 up to 100 uM incubated for 1 hr followed by drug removal and re-plating of colonies for 24 hrs by bacterial viable count method; assay type: organism-based; settings: in vivo
How it was run: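 H. influenzae R2866 was grown overnight in supplemented BHI at 37 °C, 180 rpm, then diluted to OD590 0.7. Cells were exposed 1 h at 37 °C to compound (0-200 µM; final DMSO 10%) or DMSO. They were centrifuged, washed twice with sBHI, serially diluted and plated on chocolate agar (24 h, 37 °C, 5% CO2) for viable counts. Triplicate, mean; unpaired t-test.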

Haemophilus influenzae [9] = test: Potentiation of human serum-induced killing of Haemophilus influenzae R2866 at 100 uM in presence of 30% v/v human serum pre-incubated for 1 hr followed by drug removal and re-plating of colonies for 24 hrs by bacterial viable count method; assay type: functional, organism-based
How it was run: (§5)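 Overnight R2866 sBHI culture, diluted to OD590 0.7, was exposed 1 h at 37 °C to 30% v/v normal human serum plus inhibitor (50 or 100 µM); the control received 30% serum alone. Serum and compound were removed by centrifugation and two sBHI washes. Cells were serially diluted and plated on chocolate agar (24 h, 37 °C, 5% CO2) for viable counts. Triplicate, mean.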

Haemophilus influenzae [10] = test: Toxicity against Haemophilus influenzae R2866; assay type: organism-based; settings: in vivo
Haemophilus influenzae [11] = test: Potentiation of human serum-induced killing of Haemophilus influenzae R2866 at 50 uM in presence of 30% v/v human serum pre-incubated for 1 hr followed by drug removal and re-plating of colonies for 24 hrs by bacterial viable count method; assay type: functional, organism-based; how it was run: as §5

IC50 (LgtC [1]) [µM]	Ratio [2] [M⁻¹ s⁻¹]	Kinact [3] [s⁻¹]	Ki (LgtC [4]) [µM]	IC50 (LgtC [5]) [µM]	inhibition [6] [%]	inhibition [7] [%]	Structure (SMILES)	further results
4.3	–	–	–	–	–	–	COc1ccc(/C=C2\C(=O)N(c3cccc(C(=O)NCCO)c3)N=C2C(F)(F)F)cc1Br	–
–	18	0.0016	88	64	–	–	O=C1/C(=C\c2cccc(Cl)c2)C(C(F)(F)F)=NN1c1ccccc1	–
–	–	–	–	–	31	39	COc1ccc(/C=C2\C(=O)N(c3ccccc3)N=C2C(N)=O)cc1Br	–
–	–	–	–	–	35	58	COc1ccc(/C=C2\C(=O)N(c3ccccc3)N=C2C(=O)O)cc1Br	–
> 50	–	–	–	–	33	43	COc1ccc(/C=C2\C(=O)N(c3ccccc3)N=C2C)cc1Br	–
28	13	0.002	153	63	–	–	O=C1/C(=C\c2ccccc2)C(C(F)(F)F)=NN1c1ccccc1	–
18	36	0.0018	50	38	–	–	O=C1/C(=C\c2cccc(OCc3ccccc3)c2)C(C(F)(F)F)=NN1c1ccccc1	growth inhibition (GI) (Haemophilus influenzae [8]): Non-Toxic; Activity (Haemophilus influenzae [9]): inactive; growth inhibition (GI) (Haemophilus influenzae [10]): Toxic
–	80	0.0015	19	8.9	–	–	COc1ccc(/C=C2\C(=O)N(c3ccccc3)N=C2C(F)(F)F)cc1	–
–	238	0.0011	4.7	3.3	–	–	O=C1/C(=C\c2ccc(OCc3ccccc3)cc2)C(C(F)(F)F)=NN1c1ccccc1	–
3	–	–	–	–	–	–	COc1ccc(/C=C2\C(=O)N(c3cccc(C(=O)O)c3)N=C2C(F)(F)F)cc1Br	–
–	–	–	–	–	61	66	CCOC(=O)C1=NN(c2ccccc2)C(=O)/C1=C\c1ccc(OC)c(Br)c1	–
–	370	0.0025	6.8	5.8	–	–	O=C1/C(=C\c2ccc(O)cc2)C(C(F)(F)F)=NN1c1ccccc1	–
12	–	–	–	–	–	–	COc1ccc(/C=C2\C(=O)N(Cc3ccccc3)N=C2C(F)(F)F)cc1Br	–
2.9	–	–	–	–	–	–	COc1ccc(/C=C2\C(=O)N(c3ccc(C(=O)O)cc3)N=C2C(F)(F)F)cc1Br	–
–	–	–	–	–	32	67	CCOC(=O)CC1=NN(c2ccccc2)C(=O)/C1=C\c1ccc(OC)c(Br)c1	–
> 100	–	–	–	–	–	–	CCOC(=O)c1ccccc1/C=C1\C(=O)N(c2ccccc2)N=C1C(F)(F)F	–
3.1	163	0.0012	7.1	6.4	80	84	COc1ccc(/C=C2\C(=O)N(c3ccccc3)N=C2C(F)(F)F)cc1Br	Activity (Haemophilus influenzae [11]): inactive; growth inhibition (GI) (Haemophilus influenzae [8]): Non-Toxic
–	–	–	–	–	–	–	CC1=NN(c2ccccc2)C(=O)/C1=C\c1ccccc1C(F)(F)F	growth inhibition (GI) (Haemophilus influenzae [8]): Non-Toxic; Activity (Haemophilus influenzae [9]): inactive; growth inhibition (GI) (Haemophilus influenzae [10]): Toxic
25	18	0.0009	49	80	–	–	O=C1/C(=C\c2ccc(Cl)cc2)C(C(F)(F)F)=NN1c1ccccc1	–
